A selection: hits, their analogues and other compounds. The true share with any hit is near 3.7%.
KCNK3 block: human KCNK3 channel inhibition, primary screen | O14649 | CHO-KCNK3 thallium flux, FluxOR fluorescence; stronger effect = lower value | B-score at 10 µM | actives 0.84% (n = 340,000);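 active means B-score under library mean minus 4 SD, starting fluorescence ratio at most library mean plus 5 SD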;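 further: more negative B-score means stronger inhibition of thallium flux through KCNK3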
Target sequence (O14649 whole entry, looked up): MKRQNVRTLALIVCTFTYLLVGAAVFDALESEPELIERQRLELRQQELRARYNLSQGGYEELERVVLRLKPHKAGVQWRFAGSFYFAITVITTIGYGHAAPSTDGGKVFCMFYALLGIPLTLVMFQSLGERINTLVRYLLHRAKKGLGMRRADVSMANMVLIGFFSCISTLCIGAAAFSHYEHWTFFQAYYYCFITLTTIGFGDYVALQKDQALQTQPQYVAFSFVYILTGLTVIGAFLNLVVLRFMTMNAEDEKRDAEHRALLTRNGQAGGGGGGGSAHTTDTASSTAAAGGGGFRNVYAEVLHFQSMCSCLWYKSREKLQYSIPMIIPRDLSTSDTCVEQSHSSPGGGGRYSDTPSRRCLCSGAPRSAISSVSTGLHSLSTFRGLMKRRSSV
KCNQ1 block: human KCNQ1 channel inhibition. B-score at 10 µM. P51787. actives 1.3% (n = 310,000). CHO-K1 KCNQ1, FluxOR thallium flux fluorescence; stronger effect = higher value;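 active means compounds whose thallium flux B-score, printed positive for inhibition, exceeds three library SD while starting fluorescence stays within three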;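 further: channel opened by potassium depolarization with thallium stimulus after 20 min compound exposure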
KCNQ1 act: human KCNQ1 channel potentiation or activation | CHO-K1 KCNQ1, thallium flux FluxOR fluorescence; stronger effect = higher value | actives 0.35% (n = 310,000) | P51787 | B-score at 10 µM;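 active means fluorescence ratio B-score, a plate-corrected score, at least three library SD, with initial intensity B-score within 5 SD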
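Doses: Single concentration per compound, DMSO matched to controls | Test system: KCNQ1-transfected CHO-K1 cells | Timing: 90 min dye loading and 20 min compound exposure, both at room temperature | Measured by: Kinetic FluxOR thallium fluorescence, 10-s 1-Hz baseline, 110-s post-stimulus read | Medium: Assay buffer with matched DMSO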
KCNK9 inh: human KCNK9 channel inhibition. Q9NPC2. B-score at 10 µM. HEK293 KCNK9, FluxOR thallium flux fluorescence; stronger effect = lower value. actives 1.2% (n = 310,000);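 active means ratio B-score over 3 SD below the library mean, with starting fluorescence within 5 SD of its mean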;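 further: negative B-score means less thallium flux so channel inhibition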
Target sequence (Q9NPC2 whole entry, looked up): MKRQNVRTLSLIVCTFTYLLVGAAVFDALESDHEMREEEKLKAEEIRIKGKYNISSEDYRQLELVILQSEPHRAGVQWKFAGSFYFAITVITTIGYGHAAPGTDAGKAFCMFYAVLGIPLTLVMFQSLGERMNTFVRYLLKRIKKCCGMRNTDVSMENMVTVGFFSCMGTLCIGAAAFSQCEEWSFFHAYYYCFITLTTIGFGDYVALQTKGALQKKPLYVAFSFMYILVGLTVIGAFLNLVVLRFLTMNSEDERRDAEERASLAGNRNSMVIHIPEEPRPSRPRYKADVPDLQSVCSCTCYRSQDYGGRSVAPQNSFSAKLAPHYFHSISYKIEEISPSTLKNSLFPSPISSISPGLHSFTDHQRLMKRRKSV
Kir21 inh: Kir2.1 (mouse) channel inhibition; P35561; HEK293-Kir2.1, FluxOR thallium flux fluorescence; stronger effect = lower value; B-score at 10 µM; actives 0.85% (n = 310,000); AID 1672;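 active means fluorescence ratio B-score at or below minus 3 SD of library scores, with starting-brightness B-score within 2 SD, cut at about -4.2 in these data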;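 further: channel flux triggered by added potassium and thallium sulfate stimulus; B-score of peak minus minimum fluorescence over baseline after thallium stimulus; more negative B-score means stronger Kir2.1 block with less thallium influx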
hERG rescue: compounds protecting human hERG from proarrhythmic drug block; Q12809; CHO-hERG, FluxOR thallium flux, dofetilide IC70 present; activation (rescue from dofetilide block), less the hit threshold, % at 10 µM; actives 0.51% (n = 310,000);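 active means activation above the mean of controls blocked by dofetilide plus 5 SD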;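 further: thallium influx through hERG after potassium depolarization seen as dye fluorescence rise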
KCNQ1 inh valid: confirmation of human KCNQ1 potassium channel inhibitors. shares compounds with KCNQ1 block. KCNQ1 cell line, FluxOR thallium flux fluorescence. inhibition, % at 10 µM. actives 93% (n = 1,600);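 active means primary screen active, with duplicate mean exceeding buffer control mean plus 3 SD of buffer wells, cut at about 28% in these data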;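 further: 0% = buffer control ratio and 100% = XE991 inhibitor control ratio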
CHO Tl flux: counter-screen for KCNQ1 inhibitors: effect in parental CHO cells | shares compounds with KCNQ1 block | parental CHO-K1, FluxOR thallium flux fluorescence ratio; stronger effect = lower value; zero means no signal rise above baseline | fluorescence ratio (Tl flux) at 10 µM | actives 21% (n = 1,600) | AID 588366;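 active means mean of duplicate thallium-flux fluorescence ratios in parental host cells more than 5 SD below the buffer control mean, cut at about 0.38 in these data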;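 further: ratio is peak minus minimum fluorescence divided by baseline fluorescence; actives read low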
KCNQ1 APC inh: blocks human KCNQ1 current in automated patch clamp | shares compounds with KCNQ1 block | KCNQ1-CHO cells | calls only at 10 µM | actives 20% (n = 490) | AID 624120;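 active means KCNQ1 current drop exceeding 3 SD of negative control wells, seen in both duplicate runs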;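 further: steady state current during a 2 s step from -80 to +40 mV; negative values mean current inhibition and positive values mean potentiation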
KCNQ2 spec: selectivity of KCNQ1 inhibitors: inhibition of rat KCNQ2 channel | AID 651746 | shares compounds with KCNQ1 block | inhibition, % at 10 µM | KCNQ2 cells, FluxOR thallium flux fluorescence | actives 71% (n = 1,600);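 active means mean percent inhibition of the KCNQ2 thallium signal more than 5 SD above the buffer-only control wells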;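 further: KCNQ2 expressed in CHO cells; 0% = buffer control wells and 100% = XE-991 inhibitor control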
KCNQ1 KCNE1 spec: selectivity of KCNQ1 inhibitors: inhibition of human KCNQ1/KCNE1 channel. KCNQ1/KCNE1 cells, FluxOR thallium flux fluorescence. inhibition, % at 10 µM. actives 77% (n = 1,600). shares compounds with KCNQ1 block;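 active means mean percent inhibition of duplicate wells above the buffer-only control mean plus 3 SD of those controls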;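 further: 0% = buffer only wells and 100% = XE-991 inhibitor control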
* hit, by the source's call.

How did Cc1ccc(Cl)cc1N1CCN(C(=O)COc2ccc3c(c2)CCC3)CC1 do in these assays?
KCNK3 block: inactive; KCNQ1 block: 7*; KCNQ1 act: inactive; KCNK9 inh: inactive; Kir21 inh: 0.9; hERG rescue: -6; KCNQ1 inh valid: 118*; CHO Tl flux: 0.42; KCNQ1 APC inh: inactive; KCNQ2 spec: 121%*; KCNQ1 KCNE1 spec: 170%*

How did COc1cc(C(=O)NC(C)CCn2cccn2)ccc1OC1CCN(C(C)=O)CC1 (centres undefined) do in these assays?
KCNK3 block: inactive; KCNQ1 block: inactive; KCNQ1 act: inactive; KCNK9 inh: inactive; Kir21 inh: 0.42; hERG rescue: -11

How did O=C(c1cc(COc2ccc3ncccc3c2)on1)N1CCCCCC1 do in these assays?
KCNK3 block: inactive; KCNQ1 block: 7*; KCNQ1 act: inactive; KCNK9 inh: inactive; Kir21 inh: 0.98; hERG rescue: -17; KCNQ1 inh valid: 114*; CHO Tl flux: 0.49; KCNQ1 APC inh: inactive; KCNQ2 spec: 101%*; KCNQ1 KCNE1 spec: inactive

How did CC1CCN(c2nnc(-c3ccccc3)c3ccccc23)CC1 do in these assays?
KCNK3 block: inactive; KCNQ1 block: 6*; KCNQ1 act: inactive; KCNK9 inh: inactive; Kir21 inh: -0.52; hERG rescue: -13; KCNQ1 inh valid: 92*; CHO Tl flux: 0.41; KCNQ1 APC inh: inactive; KCNQ2 spec: 90%*; KCNQ1 KCNE1 spec: 143%*

What do the screens show for `Fc1ccccc1CN1CCCN(C(=S)Nc2cccc(Cl)c2)C1`?
KCNK3 block: inactive; KCNQ1 block: 7*; KCNQ1 act: inactive; KCNK9 inh: inactive; Kir21 inh: -0.01; hERG rescue: -8; KCNQ1 inh valid: 47*; CHO Tl flux: 0.48; KCNQ2 spec: 73%*; KCNQ1 KCNE1 spec: inactive

What do the screens show for `O=C(CCC1N=C2c3ccccc3N=C(SCc3ccc(F)cc3)N2C1=O)NCc1ccco1` (centres undefined)?
KCNK3 block: inactive; KCNQ1 block: inactive; KCNQ1 act: inactive; KCNK9 inh: inactive; Kir21 inh: -1.8; hERG rescue: -18

Results for CC#CC(=O)NCC1(N(C)Cc2ccccc2)Cc2ccccc2C1 ?
KCNK3 block: inactive; KCNQ1 block: inactive; KCNQ1 act: inactive; KCNK9 inh: inactive; Kir21 inh: 0.32; hERG rescue: -4

How did O=C(COC(=O)c1ncc(Cl)c(Cl)c1Cl)Nc1cccnc1Cl do in these assays?
KCNK3 block: inactive; KCNQ1 block: inactive; KCNQ1 act: inactive; KCNK9 inh: inactive; Kir21 inh: -0.13; hERG rescue: -9

What do the screens show for `CC1CCc2c(sc3nc(C(C)(C)C)nc(N4CCN(C(=O)CCl)CC4)c23)C1` (centres undefined)?
KCNK3 block: inactive; KCNQ1 block: 11*; KCNQ1 act: inactive; KCNK9 inh: inactive; Kir21 inh: -1.1; hERG rescue: -5; KCNQ1 inh valid: 110*; CHO Tl flux: 0.41; KCNQ1 APC inh: inactive; KCNQ2 spec: 128%*; KCNQ1 KCNE1 spec: 156%*

Results for CC(C)Sc1nnc(CNC(=O)C23CC4CC(CC(C4)C2)C3)n1C1CCCCC1 ?
KCNK3 block: inactive; KCNQ1 block: inactive; KCNQ1 act: inactive; KCNK9 inh: inactive; Kir21 inh: -0.69; hERG rescue: -9

How did CC[n+]1c(/C=C/Nc2ccccc2)oc2ccccc21 do in these assays?
KCNK3 block: inactive; KCNQ1 block: inactive; KCNQ1 act: inactive; KCNK9 inh: inactive; Kir21 inh: -1.8; hERG rescue: -9

How did Cc1noc(C)c1C(=O)Nc1sc(C)c(-c2ccccc2)c1C#N do in these assays?
KCNK3 block: inactive; KCNQ1 block: 9*; KCNQ1 act: inactive; KCNK9 inh: inactive; Kir21 inh: 0.03; hERG rescue: -13; KCNQ1 inh valid: 107*; CHO Tl flux: 0.42; KCNQ1 APC inh: inactive; KCNQ2 spec: 81%*; KCNQ1 KCNE1 spec: 70%*

How did COc1ccc(NC(=O)c2c(N)cnn2C)cc1 do in these assays?
KCNK3 block: inactive; KCNQ1 block: inactive; KCNQ1 act: inactive; KCNK9 inh: inactive; Kir21 inh: 0.4; hERG rescue: -3

Results for O=c1[nH]c2ccccc2c2nc(-c3cccc(S(=O)(=O)N4CCCC4)c3)nn12 ?
KCNK3 block: inactive; KCNQ1 block: inactive; KCNQ1 act: inactive; KCNK9 inh: inactive; Kir21 inh: 0.29; hERG rescue: -13

Results for O=C(Nc1ccccc1)N1CCN(Cc2ccc(Cl)cc2)CC1 ?
KCNK3 block: inactive; KCNQ1 block: inactive; KCNQ1 act: inactive; KCNK9 inh: inactive; Kir21 inh: 1.2; hERG rescue: -8

Results for O=C(COc1ccccc1[N+](=O)[O-])NCCC1=CCCCC1 ?
KCNK3 block: inactive; KCNQ1 block: inactive; KCNQ1 act: inactive; KCNK9 inh: inactive; Kir21 inh: -1.6; hERG rescue: -12

Results for CNS(=O)(=O)c1ccc2c(c1)C(=O)c1cc(S(=O)(=O)NC)ccc1CC2 ?
KCNK3 block: inactive

What do the screens show for `O=C(c1ccccc1)c1sc(N2CCCCCC2)nc1-c1ccccc1`?
KCNK3 block: inactive; KCNQ1 block: 7*; KCNQ1 act: inactive; KCNK9 inh: inactive; Kir21 inh: 0.63; hERG rescue: -2; KCNQ1 inh valid: 124*; CHO Tl flux: 0.43; KCNQ1 APC inh: inactive; KCNQ2 spec: 123%*; KCNQ1 KCNE1 spec: active

How did CCn1c(=O)c(CCC(=O)N2CCN(c3ccccn3)CC2)c(C)c2c(C)nn(-c3ccccc3)c21 do in these assays?
KCNK3 block: inactive; KCNQ1 block: 7*; KCNQ1 act: inactive; KCNK9 inh: inactive; Kir21 inh: 0; hERG rescue: -10; KCNQ1 inh valid: 48*; CHO Tl flux: 0.44; KCNQ2 spec: 93%*; KCNQ1 KCNE1 spec: 80%*

What do the screens show for `O=C1C(CCCNC(=S)NCc2ccccc2)NC(=S)N1Cc1ccccc1` (centres undefined)?
KCNK3 block: inactive; KCNQ1 block: 6*; KCNQ1 act: inactive; KCNK9 inh: inactive; Kir21 inh: -1.1; hERG rescue: -9; KCNQ1 inh valid: 78*; CHO Tl flux: 0.3*; KCNQ2 spec: inactive; KCNQ1 KCNE1 spec: 115%*
